Experimental data: ChEMBL document CHEMBL4706573, “Synthesis and evaluation of thiophene based small molecules as potent inhibitors of Mycobacterium tuberculosis” (Eur J Med Chem, 2020)
The source made the active and inactive calls. No cut-off for these calls is given here.

System: Mycobacterium tuberculosis
Experiment: Antimycobacterial activity against INH-resistant Mycobacterium tuberculosis mc2497 after 10 to 14 days
Assay type: functional, organism-based
Settings: time 10-14 day
Procedure, shortened: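 MIC99 determined in whole cells, tested in triplicate with INH as the positive control. Strains were wild-type, pMV306, pMV306-pks13 and INH-resistant mc2 497. Susceptibility was scored relative to the parental strain: S where the MIC99 was at most 2x the parental MIC99.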

| SMILES | Activity |
| --- | --- |
| CCOC(=O)c1cc(-c2ccccc2)sc1NC(=O)CBr | inactive |
| NNC(=O)c1ccncc1 [ISONIAZID] | inactive |
| COC(=O)c1cc(-c2cccc(F)c2)sc1NC(=O)CCl | inactive |
| COC(=O)c1cc(-c2cc3ccccc3s2)sc1NC(=O)CCl | inactive |
| COC(=O)c1cc(-c2cc(F)cc(F)c2)sc1NC(=O)CCl | inactive |
| COC(=O)c1cc(-c2ccc(F)cc2)sc1NC(=O)CCl | inactive |
| COC(=O)c1cc(-c2ccc(C(F)(F)F)cc2)sc1NC(=O)CCl | inactive |
| COC(=O)c1cc(-c2ccccc2)sc1NC(=O)CCl | inactive |
| CO[C@H]1/C=C/O[C@@]2(C)Oc3c(C)c(O)c4c(O)c(c(/C=N/N5CCN(C)CC5)c(O)c4c3C2=O)NC(=O)/C(C)=C\C=C\[C@H](C)[C@H](O)[C@@H](C)[C@@H](O)[C@@H](C)[C@H](OC(C)=O)[C@@H]1C [RIFAMPIN] | Active |
| COC(=O)c1ccsc1NC(=O)CCl | inactive |
